target: T1, OR2C1 (Homo sapiens) (UniProt O95371); details: stereoisomer not certain
T1 sequence (whole entry): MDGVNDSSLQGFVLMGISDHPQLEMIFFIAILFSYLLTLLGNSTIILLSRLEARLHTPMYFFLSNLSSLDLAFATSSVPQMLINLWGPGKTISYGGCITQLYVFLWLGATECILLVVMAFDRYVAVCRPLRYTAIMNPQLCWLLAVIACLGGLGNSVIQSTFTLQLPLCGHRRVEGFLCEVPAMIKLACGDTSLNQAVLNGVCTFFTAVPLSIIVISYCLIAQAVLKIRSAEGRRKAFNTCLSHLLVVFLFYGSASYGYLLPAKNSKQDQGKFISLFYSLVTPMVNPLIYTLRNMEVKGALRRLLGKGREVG
How it was run: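 Assay methods differ from source to source, frequently being transient luciferase assays in mammalian cell lines. For each receptor–molecule pair, the label responsive (active) applies when the original authors judged the measured signal statistically different from baseline, and non-responsive (inactive) applies otherwise.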

SMILES	odorant receptor agonist call
c1ccccc1	inactive
CCCCCCCCCC(=O)[O-].[H+]	inactive
CCC(C(=O)O)c1ccccc1 (stereo not drawn)	inactive
CC(C)=CCCC(C)CCO (stereo not drawn)	inactive
CCCCC(C)=O	inactive
CC(=O)Oc1ccccc1	inactive
CCCCOC(=O)C(C)OC(=O)CCC (stereo not drawn)	inactive
CCCCCCC(=O)[O-].[H+]	inactive
O=C1Cc2ccccc2O1	inactive
CCCCCCCC(C)=O	inactive
CCCCCCCO	inactive
CCCCCO	inactive
CCCCCCOC(C)=O	inactive
CCCCCCO	inactive
O=C1CCOc2ccccc21	inactive
CCCCCCCCS	active
COc1cc(C(=O)O)ccc1O	inactive
C=C(C)C1CCC(C)C(=O)C1 (stereo not drawn)	inactive
CCCCCCCCO	inactive
CCCCC(=O)CC	inactive
CCOC(=O)C(C)C	inactive
CCCCC(=O)O	inactive
CCCC(C)=O	inactive
CCCCCC1=C(C)CCC1=O	inactive
CCCCCCCCC(=O)O	inactive
CCCCCCCCCS	active
O=C(c1ccccc1)c1ccccc1	inactive
CCCCCOC(=O)CCCCC	inactive

Reference: the M2OR odorant receptor database
